Screens from PubChem BioAssay.
OX1R antag-1 – blocks the human orexin 1 receptor | O43613 | CHO/OX1R cells, Fluo-8 calcium fluorescence, orexin A | inhibition, % at 5 µM | hit rate 0.43% among 330,000 | AID 434989;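 active means inhibition above its plate's threshold, mean inhibition of all tested compounds on the plate plus 3 SD, cut at about 37% in these data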;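 further: 0% = orexin A challenge wells and 100% = SB-334867-A antagonist wells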
TAAR1 agonist – human TAAR1 agonism; Q96RJ0; CHO RD-HGA16 TAAR1, Fluo-8 calcium fluorescence; vehicle wells 0%, saturating PEA agonist 100%; activation, % at 3 µM; hit rate 0.99% among 360,000; AID 624467;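 active means activation above the mean activation of all test compounds in the run plus 3 SD, cut at about 38% in these data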
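System: CHO RD-HGA16 cells carrying human TAAR1 plus Gα16; Incubation: 17-24 h seeding, 75 min 37 °C dye, 30 min RT; Measured by: Fluo-8 fluorescence, 5 s baseline then 140 s kinetic read; Control set: DMSO and PEA EC100; Replication: single well for each compound.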
CHO parental Ca – counter-screen for OX1R antagonists: effect in parental CHO cells | parental CHO-K1, ATP-induced calcium, Fluo-8 fluorescence | inhibition, % at 5.6 µM | hit rate 0.63% among 330,000 | AID 463079;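 active means inhibition above that plate's mean sample inhibition plus 3 SD, cut at about 26% in these data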;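 further: 0% = ATP-challenged DMSO wells and 100% = DMSO wells without ATP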
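material = parental CHO cells | also added = ATP as calcium-mobilizing challenge | dosing = single point at 5.6 µM | detection = intracellular calcium via Fluo-8 no-wash fluorescent dye | read-out = % inhibition | benchmarks = low control ATP plus DMSO, high control DMSO only | repeats = one well per compound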
OX1R antag-2 – antagonists of human orexin 1 receptor (OX1R) | O43613 | OX1R-expressing cells, FRET antagonist read-out | inhibition, % at 6.6 µM | hit rate 1.8% among 330,000; in the data active means inhibition mostly above about 38%, no sharp cut-off; inactive means mostly below about 40%;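 further: 0% = agonist challenge alone and 100% = reference antagonist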
NTR1 agonist – NTR1 (human) agonism | NTR1-U2OS beta-arrestin-GFP spot imaging, agonist mode | activation, % at 20 µM | hit rate 0.17% among 330,000;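 active means activation at or above 40% of the spot to cytoplasm intensity ratio, with at least 20 cells analyzed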;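 further: 0% = DMSO without peptide and 100% = 100 nM NTR1 peptide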
Target sequence (P30989 whole entry, looked up): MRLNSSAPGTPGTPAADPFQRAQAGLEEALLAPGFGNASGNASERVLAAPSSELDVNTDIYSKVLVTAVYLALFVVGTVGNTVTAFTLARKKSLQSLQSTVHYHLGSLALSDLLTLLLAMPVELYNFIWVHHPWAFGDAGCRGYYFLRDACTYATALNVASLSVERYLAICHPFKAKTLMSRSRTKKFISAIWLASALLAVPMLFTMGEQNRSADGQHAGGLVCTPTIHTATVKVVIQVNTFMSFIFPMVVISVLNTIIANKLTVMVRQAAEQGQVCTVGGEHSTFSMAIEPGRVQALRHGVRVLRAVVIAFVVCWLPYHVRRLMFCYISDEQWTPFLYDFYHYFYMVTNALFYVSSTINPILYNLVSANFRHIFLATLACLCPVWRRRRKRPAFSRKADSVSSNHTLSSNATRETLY
TAAR1 antag – antagonists of human TAAR1 | CHO RD-HGA16 TAAR1, Fluo-8 calcium fluorescence, antagonist | inhibition, % at 3 µM | hit rate 1.5% among 360,000;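 active means inhibition above a per-plate cutoff, the mean inhibition of test compounds on that plate plus 3 SD, cut at about 49% in these data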;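 further: 0% = DMSO plus EC80 beta-PEA response and 100% = DMSO alone without agonist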
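test system = CHO RD-HGA16 cells bearing hTAAR1 | replication = singlicate | controls = DMSO-only wells and EC80 β-PEA-stimulated wells | reagent = EC80 β-phenethylamine stimulus | read-out basis = percent inhibition of PEA-evoked calcium signal, max/basal emission ratio | schedule = seeding 17-24 h prior, 75-min 37 °C, 30-min RT dye loading | signal = kinetic Fluo-8 calcium fluorescence measurement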
OX1R Ca confirm – confirmation of human orexin 1 receptor antagonists; shares compounds with OX1R antag-1; CHO/OX1R cells, orexin A calcium Fluo-8 fluorescence; inhibition, % at 5 µM; hit rate 38% among 1,100; in the data active means inhibition above about 29%;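 further: 0% = agonist challenge alone and 100% = reference antagonist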
CHO Ca triplic – counter-screen: parental CHO calcium response change, triplicate; inhibition, % at 5.6 µM; hit rate 9.3% among 1,100; parental CHO-K1, ATP-induced calcium, Fluo-8 fluorescence; shares compounds with OX1R antag-1; AID 492965;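 active means inhibition above a per-plate limit, the mean inhibition of that plate's test compounds plus 3 SD, cut at about 25% in these data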;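 further: 0% = ATP challenge with DMSO and 100% = DMSO without ATP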
Starred values were filed as active, the others as inactive. Most compounds without a hit are left out; they make up all but 4% or so of the library.

What do the screens show for `COc1ccc(C(=O)NC2CCCc3c2cnn3-c2cccc(C)c2C)o1` (stereo not drawn)?
OX1R antag-1: 12; TAAR1 agonist: 1; CHO parental Ca: 0; OX1R antag-2: 68*; NTR1 agonist: 2; TAAR1 antag: 24

How did CCN(CC)c1ccc2c(c1)oc(=O)c1c(Cl)cc(=O)oc12 do in these assays?
OX1R antag-1: 28; CHO parental Ca: 16; OX1R antag-2: 22; NTR1 agonist: 3; OX1R Ca confirm: 80*; CHO Ca triplic: 56*

How did CCN(CC)c1ccc(/C=c2/sc3nnc(-c4ccccc4C)n3c2=O)cc1 do in these assays?
OX1R antag-1: 32; TAAR1 agonist: 17; CHO parental Ca: 15; OX1R antag-2: 24; NTR1 agonist: -2; TAAR1 antag: 13; OX1R Ca confirm: 44*; CHO Ca triplic: 40*

How did Cc1nn2cnnc2c(C)c1Cc1c(F)cccc1Cl do in these assays?
OX1R antag-1: -16; TAAR1 agonist: 14; CHO parental Ca: 6; OX1R antag-2: 6; NTR1 agonist: 1; TAAR1 antag: -13

How did c1ccc(CNc2ncnc3sc4c(c23)CCC4)nc1 do in these assays?
OX1R antag-1: -26; TAAR1 agonist: 11; CHO parental Ca: -13; OX1R antag-2: 10; NTR1 agonist: -2; TAAR1 antag: -5

How did C=CCN1C(=O)c2n[nH]c(COC)c2C1c1ccc(Br)cc1 (stereo not drawn) do in these assays?
TAAR1 agonist: 1; TAAR1 antag: -2

Results for O=C(Nc1ccc(N2CCN(c3ccc(C(F)(F)F)cn3)CC2)nc1)c1cccs1 ?
OX1R antag-1: 15; TAAR1 agonist: 3; CHO parental Ca: -8; OX1R antag-2: 6; NTR1 agonist: 1; TAAR1 antag: -23

What do the screens show for `C(=NOCc1ccccc1)c1ccncc1`?
TAAR1 agonist: 0; TAAR1 antag: -20

How did CC(Sc1ccc(Cl)cc1)C(=O)NCC(c1ccco1)N1CCCCC1 (stereo not drawn) do in these assays?
OX1R antag-1: -29; TAAR1 agonist: -2; CHO parental Ca: -29; OX1R antag-2: 18; NTR1 agonist: -1; TAAR1 antag: -5

What do the screens show for `Cc1nc([N+](=O)[O-])cn1CC(=O)c1ccccc1`?
OX1R antag-1: -6; TAAR1 agonist: 1; CHO parental Ca: 2; OX1R antag-2: 21; NTR1 agonist: -1; TAAR1 antag: -13

Results for CCOC(=O)N1CCN(C(=O)c2ccc3c(c2)NC(=O)C(N2CCOCC2)S3)CC1 (stereo not drawn) ?
OX1R antag-1: 28; TAAR1 agonist: 7; CHO parental Ca: 6; OX1R antag-2: 9; NTR1 agonist: 2; TAAR1 antag: -5; OX1R Ca confirm: 4; CHO Ca triplic: -1

Results for COC(=O)c1cccc(NC(=S)NCc2ccc(Cl)cc2)c1 ?
OX1R antag-1: 31; TAAR1 agonist: 30; CHO parental Ca: 11; OX1R antag-2: 9; NTR1 agonist: 1; TAAR1 antag: 42; OX1R Ca confirm: 27; CHO Ca triplic: 5

What do the screens show for `C[C@H](NC(=O)N1CCn2c1nc1ccccc12)C(=O)NCC1CCCO1` (stereo partly drawn)?
OX1R antag-1: -18; TAAR1 agonist: 0; CHO parental Ca: -9; OX1R antag-2: 2; NTR1 agonist: 0; TAAR1 antag: -13

What do the screens show for `CSc1ccc(CN(C)C(=O)c2cccc(S(=O)(=O)NCc3ccccc3)c2)cc1`?
OX1R antag-1: 40*; TAAR1 agonist: 5; CHO parental Ca: 14; OX1R antag-2: 50; NTR1 agonist: 2; TAAR1 antag: 40; OX1R Ca confirm: 27; CHO Ca triplic: 5

How did CCN(CC)c1ccc(CNc2ccc3c(c2)ncn3CC)cc1 do in these assays?
OX1R antag-1: 0; TAAR1 agonist: 6; CHO parental Ca: 46*; OX1R antag-2: -9; NTR1 agonist: 1; TAAR1 antag: -6

How did CCc1ccc(C(=O)/C=C/c2cnn(C)c2C)s1 do in these assays?
OX1R antag-1: -7; TAAR1 agonist: 5; CHO parental Ca: -16; OX1R antag-2: 24; NTR1 agonist: 0; TAAR1 antag: 8

What do the screens show for `O=C(Nc1ccc(Br)cc1)c1cccc(N2C(=O)C3C4CCC(C4)C3C2=O)c1` (stereo not drawn)?
OX1R antag-1: -11; TAAR1 agonist: 22; CHO parental Ca: -8; OX1R antag-2: 19; NTR1 agonist: 2; TAAR1 antag: 49*

What do the screens show for `CC1(C)CCC[C@]2(C)[C@H]3Cc4cc(O)ccc4O[C@]3(C)CC[C@@H]12`?
OX1R antag-1: -12; TAAR1 agonist: 4; CHO parental Ca: -11; OX1R antag-2: 5; NTR1 agonist: 18; TAAR1 antag: 4

Results for CC(C)C(NC(=O)OCc1ccccc1)C(=O)NCC(=O)OC(C)(C)C (stereo not drawn) ?
OX1R antag-1: -12; TAAR1 agonist: 3; CHO parental Ca: -19; OX1R antag-2: 7; NTR1 agonist: 1; TAAR1 antag: -24

Results for Nc1nc(Nc2ccccc2)nc(NCc2ccco2)c1[N+](=O)[O-] ?
OX1R antag-1: -43; TAAR1 agonist: 20; CHO parental Ca: -22; OX1R antag-2: 26; NTR1 agonist: 14; TAAR1 antag: 21

What do the screens show for `O=C(Nc1ccc2nc(-c3cccs3)[nH]c2c1)c1ccco1`?
OX1R antag-1: -4; TAAR1 agonist: 3; CHO parental Ca: -10; OX1R antag-2: 24; NTR1 agonist: -3; TAAR1 antag: 10

What do the screens show for `Cc1c(C)c2ccc(OCC(=O)NCCN3CCOCC3)cc2oc1=O`?
OX1R antag-1: -18; TAAR1 agonist: 12; CHO parental Ca: -21; OX1R antag-2: 5; NTR1 agonist: 0; TAAR1 antag: -16

Results for Oc1c(Br)cc(Br)c2cccnc12 ?
TAAR1 agonist: -2; TAAR1 antag: 13
